For one molecule, IC50 results are on record in BindingDB's records for doi:10.1021/np800692t (Chinese Academy of Sciences, 2010).

The target of the assay is Signal transducer and activator of transcription 3 (Homo sapiens, UniProt P40763). The assay can be described thus: Inhibition of STAT3 by Western blotting. In outline: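 Phosphotyrosine Stat3 levels in treated cells, tested up to 10 µM. Cells washed in ice-cold PBS, lysed in SDS sample buffer, equal protein run on SDS-PAGE and transferred to PVDF. Blots blocked in 5% nonfat milk/TBST, then phospho-Stat3 and β-tubulin antibodies at 4 °C overnight, secondary 2 h room temperature, ECL detection. IC50 derived.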
Sequence of Signal transducer and activator of transcription 3 (P40763 whole entry): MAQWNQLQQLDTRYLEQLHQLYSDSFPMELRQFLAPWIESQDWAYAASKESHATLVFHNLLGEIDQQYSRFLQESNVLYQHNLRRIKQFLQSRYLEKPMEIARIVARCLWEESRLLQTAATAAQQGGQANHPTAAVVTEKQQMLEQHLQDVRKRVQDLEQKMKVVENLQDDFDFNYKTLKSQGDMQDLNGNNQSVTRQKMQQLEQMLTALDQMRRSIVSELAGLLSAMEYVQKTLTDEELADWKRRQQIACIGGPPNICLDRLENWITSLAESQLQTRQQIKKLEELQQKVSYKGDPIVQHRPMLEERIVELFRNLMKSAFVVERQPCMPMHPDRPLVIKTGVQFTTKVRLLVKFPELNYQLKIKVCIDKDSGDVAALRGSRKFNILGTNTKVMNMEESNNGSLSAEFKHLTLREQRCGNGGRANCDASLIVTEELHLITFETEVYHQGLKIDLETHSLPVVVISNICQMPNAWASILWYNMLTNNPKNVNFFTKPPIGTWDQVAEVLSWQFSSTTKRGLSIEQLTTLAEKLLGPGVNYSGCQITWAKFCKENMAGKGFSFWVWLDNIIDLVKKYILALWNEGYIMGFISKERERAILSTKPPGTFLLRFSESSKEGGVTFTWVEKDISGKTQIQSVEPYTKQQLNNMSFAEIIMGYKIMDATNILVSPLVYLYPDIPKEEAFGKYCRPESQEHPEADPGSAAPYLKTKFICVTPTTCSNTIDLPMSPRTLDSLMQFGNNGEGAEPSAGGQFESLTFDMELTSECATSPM

As a reminder, the IC50 is the point on the concentration scale where inhibition reaches its midpoint. Low readings indicate greater potency, high ones weaker potency. `CC(=O)OC(C)(C)/C=C/C(=O)[C@](C)(O)[C@H]1[C@H](O)C[C@@]2(C)[C@@H]3CC=C4[C@H](C[C@H](O)C(=O)C4(C)C)[C@]3(C)C(=O)C[C@]12C` [CUCURBITACIN B] came in with an IC50 of 3 µM.
